In PMC10925991 (Heliyon, 2024):

How the values were obtained:
[1] = tested on: MCF-7 breast adenocarcinoma cells; assay: MTT anti-proliferative assay, MCF-7; format: cell-based; details: Homo sapiens, MCF7, 48 h, read-out: IC50 (μM) ± SD MCF-7
[2] = tested on: RPE-1 human normal Retina pigmented epithelium cells; assay: MTT anti-proliferative assay, RPE-1; format: cell-based; details: RPE-1, 48 h, read-out: IC50 (μM) ± SD RPE-1
Summary of the method: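 RPE-1 cells were grown at 37 °C (5% CO₂, humidified) in RPMI-1640 with 10% heat-inactivated FBS and 100 U/mL penicillin/streptomycin. After 24 h, the medium was changed to serum-free, and serial dilutions of test compound in DMSO were added for 48 h. MTT solution (2.5 mg/mL) was then added for 4 h, formazan was dissolved in DMSO, and A590 was read. Triplicates were repeated on three days. % cytotoxicity = (1 − As/Ab) × 100, from which IC50 was derived.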

Compound | IC50 [1] | IC50 [2]
O=c1[nH]c(=S)[nH]c2nc(-c3ccccc3)cc(-c3ccc4ccccc4n3)c12 [Compound 1, 7-phenyl-5-(quinolin-2-yl)-2-thioxo-2,3-dihydropyrido[2,3-d] pyrimidin-4(1H)-one] | 45.5 ± 2.5 µM | 54.2 ± 2.3 µM
CSc1nc2nc(-c3ccccc3)cc(-c3ccc4ccccc4n3)c2c(=O)[nH]1 [Compound 2, 2-(methylthio)-7-phenyl-5-(quinolin-2-yl) pyrido [2,3-d] pyrimidin-4(3H)-one] | 43.2 ± 2.2 µM | 52.6 ± 1.9 µM
O=c1c2c(-c3ccc4ccccc4n3)cc(-c3ccccc3)nc2nc2n(-c3ccccc3)nc(-c3ccccc3)n12 [Compound 5a, 1,3,8-triphenyl-6-(quinolin-2-yl) pyrido [2,3-d] [1,2,4] triazolo[4,3-a] pyrimidin-5(1H)-one] | 15.1 ± 2.3 µM | 26.4 ± 1.4 µM
CS(=O)(=O)c1nc2nc(-c3ccccc3)cc(-c3ccc4ccccc4n3)c2c(=O)[nH]1 [Compound 6, 2-(methylsulfonyl)-7-phenyl-5-(quinolin-2-yl) pyrido [2,3-d] pyrimidin-4(3H)-one] | 37.8 ± 1.4 µM | 47.3 ± 1.7 µM
O=c1[nH]c(N2CCNCC2)nc2nc(-c3ccccc3)cc(-c3ccc4ccccc4n3)c12 [Compound 7a, 7-phenyl-2-(piperazin-1-yl)-5-(quinolin-2-yl) pyrido [2,3-d] pyrimidin-4(3H)-one] | 31.2 ± 1.8 µM | 42.1 ± 1.9 µM
O=c1[nH]c(N2CCOCC2)nc2nc(-c3ccccc3)cc(-c3ccc4ccccc4n3)c12 [Compound 7b, 2-morpholino-7-phenyl-5-(quinolin-2-yl) pyrido [2,3-d] pyrimidin-4(3H)-one] | 32.5 ± 1.3 µM | 43.5 ± 1.5 µM
O=C(O)c1ccccc1Nc1nc2nc(-c3ccccc3)cc(-c3ccc4ccccc4n3)c2c(=O)[nH]1 [Compound 8, 2-((4-oxo-7-phenyl-5-(quinolin-2-yl)-3,4-dihydropyrido[2,3-d]pyrimidin-2-yl)amino) benzoic acid] | 35.4 ± 1.1 µM | 45.2 ± 1.5 µM
O=c1c2ccccc2[nH]c2nc3nc(-c4ccccc4)cc(-c4ccc5ccccc5n4)c3c(=O)n12 [Compound 9, 2-phenyl-4-(quinolin-2-yl)-5H-pyrido [2′,3':4,5] pyrimido [2,1-b] quinazoline-5,7(12H)-dione] | 8.1 ± 2.1 µM | 21.2 ± 1.1 µM
CSc1nc(Cl)c2c(-c3ccc4ccccc4n3)cc(-c3ccccc3)nc2n1 [Compound 10, 4-chloro-2-(methylthio)-7-phenyl-5-(quinolin-2-yl) pyrido[2,3-d] pyrimidine] | 40.1 ± 2.3 µM | 50.4 ± 1.8 µM
NNc1nc(NN)c2c(-c3ccc4ccccc4n3)cc(-c3ccccc3)nc2n1 [Compound 11, 2,4-dihydrazinyl-7-phenyl-5-(quinolin-2-yl) pyrido [2,3-d] pyrimidine] | 29.5 ± 1.5 µM | 40.1 ± 1.6 µM
c1ccc(Nc2nc(Nc3ccccc3)c3c(-c4ccc5ccccc5n4)cc(-c4ccccc4)nc3n2)cc1 [Compound 13a, N^2, N^4,7-triphenyl-5-(quinolin-2-yl) pyrido [2,3-d] pyrimidine-2,4-diamine] | 23.9 ± 2.1 µM | 34.7 ± 1.3 µM
Clc1ccc(Nc2nc(Nc3ccc(Cl)cc3)c3c(-c4ccc5ccccc5n4)cc(-c4ccccc4)nc3n2)cc1 [Compound 13b, N^2, N^4-bis(4-chlorophenyl)-7-phenyl-5-(quinolin-2-yl) pyrido [2,3-d] pyrimidine-2,4-diamine] | 21.8 ± 2.2 µM | 32.4 ± 1.7 µM
COc1ccc(Nc2nc(Nc3ccc(OC)cc3)c3c(-c4ccc5ccccc5n4)cc(-c4ccccc4)nc3n2)cc1 [Compound 13c, N^2, N^4-bis(4-methoxyphenyl)-7-phenyl-5-(quinolin-2-yl) pyrido [2,3-d] pyrimidine-2,4-diamine] | 22.5 ± 2.3 µM | 33.2 ± 1.4 µM
c1ccc(-c2cc(-c3ccc4ccccc4n3)c3c(N4CCNCC4)nc(N4CCNCC4)nc3n2)cc1 [Compound 14a, 7-phenyl-2,4-di (piperazin-1-yl)-5-(quinolin-2-yl) pyrido [2,3-d] pyrimidine] | 18.7 ± 1.9 µM | 28.1 ± 1.6 µM
c1ccc(-c2cc(-c3ccc4ccccc4n3)c3c(N4CCOCC4)nc(N4CCOCC4)nc3n2)cc1 [Compound 14b, 4,4'-(7-phenyl-5-(quinolin-2-yl)pyrido [2,3-d]pyrimidine-2,4-diyl) dimorpholine] | 19.2 ± 1.5 µM | 29.3 ± 1.1 µM
O=C(O)c1ccccc1Nc1nc(Nc2ccccc2C(=O)O)c2c(-c3ccc4ccccc4n3)cc(-c3ccccc3)nc2n1 [Compound 15, 2,2'-((7-phenyl-5-(quinolin-2-yl)pyrido [2,3-d]pyrimidine-2,4-diyl)bis(azanediyl)) dibenzoic acid] | 27.1 ± 1.2 µM | 38.2 ± 1.1 µM
O=c1c2ccccc2nc2n1c1nc(-c3ccccc3)cc(-c3ccc4ccccc4n3)c1c1nc3ccccc3c(=O)n12 [Compound 16, 8-phenyl-6-(quinolin-2-yl)-11H,18H-pyrido [3′,2':5,6] pyrimido [2,1-b:4,3-b'] diquinazoline-11,18-dione] | 6.2 ± 1.3 µM | 17.5 ± 1.8 µM
COc1cccc2c1C(=O)c1c(O)c3c(c(O)c1C2=O)C[C@@](O)(C(=O)CO)C[C@@H]3O[C@H]1C[C@H](N)[C@H](O)[C@H](C)O1 [Doxorubicin, reference compound] | 10.5 ± 2.2 µM | 30.1 ± 3.1 µM
CNC(=O)c1cc(Oc2ccc(NC(=O)Nc3ccc(Cl)c(C(F)(F)F)c3)cc2)ccn1 [Sorafenib, reference compound] | 31 µM | –
CS(=O)(=O)CCNCc1ccc(-c2ccc3ncnc(Nc4ccc(OCc5cccc(F)c5)c(Cl)c4)c3c2)o1 [lapatinib, reference compound] | 136 µM | –
